Only some compounds are listed: those with a hit (about 4.3% of all), similar ones and a draw of the others.
TAAR1 ag: human TAAR1 agonism; activation, % at 3 µM; Q96RJ0; CHO RD-HGA16 TAAR1, Fluo-8 calcium fluorescence; vehicle wells 0%, saturating PEA agonist 100%; actives 0.99% (n = 360,000); AID 624467;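 active = activation above the mean activation of all test compounds in the run plus 3 SD, cut at about 38% in these data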
Target sequence (Q96RJ0 whole entry, looked up): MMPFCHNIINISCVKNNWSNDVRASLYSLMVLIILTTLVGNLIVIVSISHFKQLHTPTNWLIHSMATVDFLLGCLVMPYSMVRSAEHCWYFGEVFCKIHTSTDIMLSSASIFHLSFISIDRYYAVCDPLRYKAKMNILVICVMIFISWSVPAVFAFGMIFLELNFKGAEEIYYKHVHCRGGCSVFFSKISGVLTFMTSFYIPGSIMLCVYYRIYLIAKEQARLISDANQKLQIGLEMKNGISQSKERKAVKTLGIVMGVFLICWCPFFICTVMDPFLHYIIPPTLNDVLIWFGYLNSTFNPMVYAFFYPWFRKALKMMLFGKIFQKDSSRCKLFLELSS
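Repeats: no replicates (n 1) | Material: CHO-derived RD-HGA16 cells with stable Gα16 and human TAAR1 | Technique: Kinetic Fluo-8 calcium fluorescence | Schedule: 17-24 h seeding, 75 min 37 °C dye, 30 min RT | Evaluation: % activation from peak over basal fluorescence ratio, DMSO-to-PEA scaled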
CHO parental Ca: counter-screen for OX1R antagonists: effect in parental CHO cells; parental CHO-K1, ATP-induced calcium, Fluo-8 fluorescence; inhibition, % at 5.6 µM; actives 0.63% (n = 330,000); AID 463079;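 active = inhibition above that plate's mean sample inhibition plus 3 SD, cut at about 26% in these data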;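 note: 0% = ATP-challenged DMSO wells and 100% = DMSO wells without ATP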
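Material – parental CHO cells · Reagent – ATP stimulus · Compound – single nominal dose of 5.6 µM per compound · Detection – Fluo-8 fluorescence · Read-out basis – percent inhibition of calcium signal · Controls – ATP-challenged DMSO wells low, unchallenged DMSO wells high · Repeats – no replicates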
TAAR1 antag: human TAAR1 antagonism | Q96RJ0 | actives 1.5% (n = 360,000) | AID 624466 | inhibition, % at 3 µM | CHO RD-HGA16 TAAR1, Fluo-8 calcium fluorescence, antagonist;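 active = inhibition above a per-plate cutoff, the mean inhibition of test compounds on that plate plus 3 SD, cut at about 49% in these data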;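 note: 0% = DMSO plus EC80 beta-PEA response and 100% = DMSO alone without agonist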
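System: RD-HGA16 CHO cells with stable hTAAR1 and Gα16 | Probe or stimulus: EC80 β-phenethylamine stimulus | Dosing: 3 µM, single point | Times: Dye loading 75 min at 37 °C, then 30 min room temperature | Measured by: Fluo-8 calcium-sensitive fluorescence | Read-out basis: % inhibition of agonist calcium response | Replicates: n of 1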
GalR3 antag: human GalR3 antagonism; AID 651719; actives 0.44% (n = 360,000); inhibition, % at 3 µM; O60755; HEK293 GalR3-CNG cAMP membrane potential fluorescence; galR3 body fused to GalR1 C-terminus;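 active = inhibition above the screen-wide average plus 3 SD, cut at about 13% in these data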;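 note: forskolin and galanin both at EC90 stimulate the cells; cAMP rise reported by CNG channel membrane potential dye signal; 0% = forskolin plus galanin with DMSO and 100% = forskolin alone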
OX1R antag-1: human HCRTR1 antagonism. inhibition, % at 5 µM. actives 0.43% (n = 330,000). CHO/OX1R cells, Fluo-8 calcium fluorescence, orexin A. O43613;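 active = inhibition above its plate's threshold, mean inhibition of all tested compounds on the plate plus 3 SD, cut at about 37% in these data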;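 note: 0% = orexin A challenge wells and 100% = SB-334867-A antagonist wells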
Target sequence (O43613 whole entry, looked up): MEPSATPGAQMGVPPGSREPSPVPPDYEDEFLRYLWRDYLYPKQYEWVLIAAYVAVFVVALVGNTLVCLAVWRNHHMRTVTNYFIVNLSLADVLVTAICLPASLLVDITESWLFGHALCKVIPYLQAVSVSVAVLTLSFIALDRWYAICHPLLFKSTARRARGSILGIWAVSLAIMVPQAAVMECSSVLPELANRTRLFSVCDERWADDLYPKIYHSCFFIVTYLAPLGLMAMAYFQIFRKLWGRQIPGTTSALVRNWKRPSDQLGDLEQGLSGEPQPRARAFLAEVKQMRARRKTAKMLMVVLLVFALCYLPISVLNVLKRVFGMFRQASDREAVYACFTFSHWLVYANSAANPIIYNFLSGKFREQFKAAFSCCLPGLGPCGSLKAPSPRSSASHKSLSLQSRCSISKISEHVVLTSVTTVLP
OX1R antag-2: blocks the human orexin 1 receptor | AID 485270 | inhibition, % at 6.6 µM | actives 1.8% (n = 330,000) | OX1R-expressing cells, FRET antagonist read-out; in the data active = inhibition mostly above about 38%, no sharp cut-off; inactive = mostly below about 40%;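 note: 0% = agonist challenge alone and 100% = reference antagonist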
nonsel antag count: counter-screen for TAAR1 antagonists: nonselective antagonists. shares compounds with TAAR1 antag. counterscreen cell line, calcium fluorescence, antagonist mode. inhibition, % at 3 µM. actives 77% (n = 2,400). AID 651780; in the data active = inhibition above about 22%;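 note: CHO-Ga16 host cells stimulated with ATP at an EC80 level; 0% = agonist EC80 plus vehicle and 100% = vehicle without agonist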
TAAR1 antag conf: human TAAR1 antagonism, confirmed; shares compounds with TAAR1 antag; TAAR1-expressing cells, fluorescence antagonist read-out; inhibition, % at 3 µM; actives 40% (n = 2,400); AID 651785; in the data active = inhibition above about 49%;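 note: CHO-Ga16 host cells challenged with agonist PEA near its EC80; 0% = agonist at EC80 plus vehicle and 100% = vehicle with no agonist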
Ga16 ag counter: nonselective Ga16 agonism, counter-screen; shares compounds with TAAR1 antag; Ga16-expressing cells, calcium fluorescence, agonist counterscreen; activation, % at 3 µM; actives 18% (n = 2,400); AID 651953; in the data active = activation above about 12%;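 note: 0% = vehicle wells and 100% = saturating stimulus response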
TAAR1 ag counter: TAAR1 agonism, antagonist counter-screen; shares compounds with TAAR1 antag; hTAAR1 cell line, fluorescence activation, agonist mode; activation, % at 3 µM; actives 2% (n = 2,400); AID 651955; in the data active = activation above about 37%;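 note: CHO cells stably expressing TAAR1 with calcium dye readout; 0% = DMSO vehicle and 100% = full agonist response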
Starred values were filed as active, the others as inactive; · = not tested or not shown.

SMILES | TAAR1 ag | CHO parental Ca | TAAR1 antag | GalR3 antag | OX1R antag-1 | OX1R antag-2 | nonsel antag count | TAAR1 antag conf | Ga16 ag counter | TAAR1 ag counter
O=C(NN1C(=O)C2C3C=CC(C3)C2C1=O)c1ccccc1 (configuration not stated) | 1 | 2 | -9 | 1 | 6 | 6 | · | · | · | ·
O=C(Cn1cc([N+](=O)[O-])ccc1=O)NC1CCCCC1 | 3 | -8 | 14 | -2 | 8 | 7 | · | · | · | ·
Cc1c(NC(=O)c2ccc(N(C)S(C)(=O)=O)cc2)c(=O)n(-c2ccccc2)n1C | 5 | -4 | 2 | 0 | 8 | 13 | · | · | · | ·
Cc1c(C(=O)Nc2ccc3c(c2)OCO3)sc2nc(-c3ccccc3)cn12 | 11 | 4 | 85* | 1 | -31 | 40 | 44* | 63* | 12* | 7
CCCCCCCCOc1ccc(C2CC(=O)NC2=O)cc1 (configuration not stated) | -1 | -6 | 8 | -11 | -1 | 13 | · | · | · | ·
C[C@H](CO)N1C[C@H](C)[C@H](CN(C)Cc2cccc(F)c2)Oc2ncc(Br)cc2C1=O | 0 | · | -6 | -5 | · | · | · | · | · | ·
COc1ccc(CCN2CC(=O)N3CCc4ccc(N5CCOCC5)cc4C3CC2=O)cc1OC (configuration not stated) | 8 | · | -28 | -2 | · | · | · | · | · | ·
CC(=O)CCc1ccc(OCCCOc2cccc3cccnc23)cc1 | 15 | -3 | 68* | -4 | -22 | 21 | 32* | 46 | 11 | 18
COc1cc(NC(=O)[C@H]2O[C@@H](n3ccc(N)nc3=O)[C@H](O)[C@@H]2O)cc(OC)c1OC | 7 | · | -12 | -5 | · | · | · | · | · | ·
CC(C)(C)NC(=O)COC(=O)c1c2c(nc3ccccc13)CCC2 | 8 | -19 | 60* | -7 | -21 | 21 | 27* | 41 | 7 | 6
O=C(c1cc(COc2ccc(F)cc2Cl)on1)N1CCC(c2ccncc2)CC1 | 0 | 7 | 11 | -7 | 14 | 26 | · | · | · | ·
CCCNC(=O)C(Cc1ccccc1)NS(=O)(=O)c1ccc2c(c1)c(=O)n(C)c(=O)n2C (configuration not stated) | 2 | -5 | 2 | 2 | -11 | 3 | · | · | · | ·
O=C(CCC(=O)N(CC(=O)NC1CCCC1)c1ccc(F)cc1)Nc1nccs1 | 1 | -10 | -9 | -5 | -13 | 16 | · | · | · | ·
COc1ccc(Nc2nc(C(=O)N3CCc4cc(OC)c(OC)cc4C3)cs2)cc1 | 2 | -14 | 57* | -2 | -38 | 16 | 22* | 32 | 5 | 0
CN(c1ccc(C(=O)Nc2cccc(O)c2)cc1)S(=O)(=O)c1ccccc1 | 12 | 0 | 10 | 1 | -13 | 9 | · | · | · | ·
Cc1onc(-c2ccccc2Cl)c1C(=O)Nc1cccc(-c2nc3ncccn3c2C)c1 | 17 | -20 | 107* | -3 | -14 | 24 | 16 | 19 | 6 | 12
COc1ccccc1C(=O)NCC(=O)OCC(=O)N1CC(C)OC(C)C1 (configuration not stated) | -1 | · | 4 | -4 | · | · | · | · | · | ·
O=C1NC[C@@H](c2ccccc2)OC(=O)[C@H](Cc2ccc(F)cc2)C/C=C\C[C@H]1CC(=O)N(CCO)Cc1ccccc1 | 28 | -24 | 68* | -3 | -25 | 12 | 30* | 45 | 8 | 6
CCOC(=O)C1CCCN(C(=O)c2cc3cc(OC)c(OC)cc3[nH]2)C1 (configuration not stated) | 4 | · | -14 | -9 | · | · | · | · | · | ·
Cc1c(C(=O)NCc2c(F)cc(F)cc2F)oc2ccc(S(=O)(=O)N3CCOCC3)cc12 | 19 | -4 | 68* | -9 | 2 | 5 | 24* | 47 | 11 | 17
Cc1cc(C)nc(NC(=O)c2ccc(C)c([N+](=O)[O-])c2)n1 | 12 | -9 | 7 | -3 | -4 | 65 | · | · | · | ·
C[C@H](NC(=O)C1(c2ccccc2)CCN(C(=O)OC(C)(C)C)CC1)C(=O)N[C@@H](C(=O)O)c1ccccc1 | 0 | -8 | -5 | -7 | 1 | 13 | · | · | · | ·
CC(=O)NNC(=O)c1sc(=S)n2c1[nH]c(=O)c1sccc12 | 2 | -6 | -8 | -7 | 5 | 6 | · | · | · | ·
CN1OC[C@@H]2CN(Cc3ccc4c(c3)OCO4)[C@H](c3ccc(-n4ccnc4)cc3)C[C@@H]21 | 1 | · | -20 | -9 | · | · | · | · | · | ·
CCN(CC)S(=O)(=O)c1cccc(C(=O)OCC(=O)c2ccc3c(c2)NC(=O)CO3)c1 | 19 | 9 | 71* | 0 | 21 | 7 | 42* | 61* | 15* | 12
SMILES | TAAR1 ag | CHO parental Ca | TAAR1 antag | GalR3 antag | OX1R antag-1 | OX1R antag-2 | nonsel antag count | TAAR1 antag conf | Ga16 ag counter | TAAR1 ag counter
CC(C)N1CCN(c2ccc(OC[C@H]3CO[C@](Cn4cncn4)(c4ccc(Cl)cc4Cl)O3)cc2)CC1 | 29 | -18 | 70* | -4 | -19 | 17 | 32* | 49* | 15* | 14
COc1ccccc1C(=O)N1CCC2CCN(C(=O)c3ccccc3)C2C1 (configuration not stated) | 3 | · | -13 | -6 | · | · | · | · | · | ·
COc1cc(/C=C2\SC(=S)N(N(C)c3ccccc3)C2=O)ccc1O | 21 | 5 | -4 | -8 | 12 | 6 | · | · | · | ·
COc1cc2oc3ccc(C#Cc4ccc(N)cc4)cc3c(=O)c2cc1OC | 12 | -18 | 56* | -2 | -28 | 14 | 25* | 31 | 3 | 0
Cc1cccc(NC(=O)c2cc(-c3ccco3)nc3ccccc23)n1 | 18 | -7 | 55* | -1 | -24 | 45 | 27* | 50* | 7 | 5
Cc1ccccc1-n1nnnc1SCC(C)C | 6 | -13 | -6 | 0 | -24 | 17 | · | · | · | ·
CCc1nc2ccccc2c(C(=O)OCCN2C(=O)c3ccccc3C2=O)c1C | 4 | -30 | 66* | -3 | -20 | 46 | 26* | 44 | 6 | 5
O=C(COc1ccccc1)Nc1cccc(-c2nnc(-c3ccccc3)o2)c1 | 13 | -7 | 67* | -3 | -8 | 62 | 38* | 51* | 8 | 4
Cc1ccc(S(=O)(=O)N2CCCC(C(=O)Nc3ccc(NC(=O)c4ccccn4)cc3)C2)cc1 (configuration not stated) | 15 | -6 | 55* | -5 | -25 | 9 | 32* | 53* | 8 | 11
O=C(O)c1cc([N+](=O)[O-])ccc1NCCO | 1 | -4 | 1 | -1 | -8 | 33 | · | · | · | ·
Cc1ccc(-n2c(-c3cnccn3)n[nH]c2=S)c(Br)c1 | -3 | 3 | 104* | -6 | -4 | 19 | 8 | -6 | 7 | 8

Source: PubChem
